Laboratory results from ChEMBL document CHEMBL1154610, “Discovery and preclinical evaluation of [4-[[1-(3-fluorophenyl)methyl]-1H-indazol-5-ylamino]-5-methylpyrrolo[2,1-f][1,2,4]triazin-6-yl]carbamic acid, (3S)-3-morpholinylmethyl ester (BMS-599626), a selective and orally efficacious inhibitor of human epidermal growth factor receptor 1 and 2 kinases” (J Med Chem, 2009).
pIC50: −log10 of the molar value. Activity calls are given as the source filed them. The rule behind the calls is not given here.

Experiments:
[1] = Oral bioavailability in cynomolgus monkey at 5 mg/kg; assay type: ADME, organism-based, Macaca fascicularis; conditions: in vivo
[2] = biological target: Cytochrome P450 2C9 (Homo sapiens, UniProt P11712); test: Inhibition of human CYP2C9; assay type: ADME
Chain of Cytochrome P450 2C9 (P11712 whole entry): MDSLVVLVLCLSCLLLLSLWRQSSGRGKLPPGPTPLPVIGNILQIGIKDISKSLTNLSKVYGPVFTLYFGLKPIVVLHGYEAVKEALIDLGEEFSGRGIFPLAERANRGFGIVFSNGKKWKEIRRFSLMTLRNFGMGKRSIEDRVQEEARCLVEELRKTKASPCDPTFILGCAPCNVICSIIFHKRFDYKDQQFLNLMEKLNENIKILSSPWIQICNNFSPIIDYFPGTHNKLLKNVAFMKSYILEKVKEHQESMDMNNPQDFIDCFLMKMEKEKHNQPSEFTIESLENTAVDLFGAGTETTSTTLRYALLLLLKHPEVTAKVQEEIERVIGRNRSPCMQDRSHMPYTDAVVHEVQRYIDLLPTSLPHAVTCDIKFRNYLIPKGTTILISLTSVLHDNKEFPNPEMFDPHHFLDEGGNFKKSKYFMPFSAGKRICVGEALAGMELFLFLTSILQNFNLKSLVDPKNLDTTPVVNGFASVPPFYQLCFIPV

[3] = Metabolic stability in mouse liver microsomes assessed per mg of protein at 10 uM after 10 mins; assay type: ADME, Microsome
Procedure, shortened: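 Mouse liver microsomes incubated with compound at 10 µM for 10 min; metabolic rate expressed as nmol/min/mg protein.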

[4] = AUC (0 to 4 hrs) in BALB/c mouse at 50 mg/kg, po; assay type: ADME, organism-based; parameters: time < 4 hr, dose 50 mg/kg, route oral; conditions: plasma
[5] = Effect on action potential parameters in rabbit purkinje fiber up to 30 uM; assay type: ADME, tissue-based, Oryctolagus cuniculus
[6] = Protein binding in dog plasma at 10 uM by equilibrium dialysis; assay type: ADME, cell-free, Canis lupus familiaris; conditions: read-out: PPB (converted)
[7] = Intrinsic permeability in human Caco-2 cells; assay type: ADME, cell-based; conditions: read-out: permeability
[8] = Antitumor activity against human GEO cells xenografted in athymic mouse at 120 mg/kg, po qd for 14 days; assay type: functional; conditions: 336 h, read-out: TGI
Procedure, shortened: (§1)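 Xenograft-bearing mice dosed orally once daily in propylene glycol/Tween80/water (40:10:50). TGI taken as percent tumor growth inhibition during treatment; significance from mean tumor weight at end of treatment; body weight loss and morbidity monitored.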

[9] = system: NCI-N87; test: Antitumor activity against human NCI-N87 cells xenografted in athymic mouse at 180 mg/kg, po qd for 21 days; assay type: functional; conditions: NCI-N87, 504 h, read-out: TGI; procedure, shortened: as §1
[10] = Clearance in dog at 1.5 mg/kg, iv; assay type: ADME, organism-based, Canis lupus familiaris; parameters: dose 1.5 mg/kg, route intravenous; conditions: in vivo
[11] = system: NCI-N87; test: Antitumor activity against human NCI-N87 cells xenografted in athymic mouse at 60 mg/kg, po qd for 21 days; assay type: functional; conditions: NCI-N87, 504 h, read-out: TGI; procedure, shortened: as §1
[12] = Clearance in rat at 2.5 mg/kg, iv; assay type: ADME, organism-based; parameters: dose 2.5 mg/kg, route intravenous; conditions: in vivo
[13] = Clearance in cynomolgus monkey at 5 mg/kg, iv; assay type: ADME, organism-based, Macaca fascicularis; parameters: dose 5 mg/kg, route intravenous; conditions: in vivo
[14] = Cmax in dog at 25 mg/kg, po; assay type: ADME, organism-based, Canis lupus familiaris; parameters: dose 25 mg/kg, route oral; conditions: in vivo
[15] = Mean residence time in rat at 2.5 mg/kg, iv; assay type: ADME, organism-based; parameters: dose 2.5 mg/kg, route intravenous; conditions: in vivo
[16] = biological target: T1, Epidermal growth factor receptor and ErbB2 (HER1 and HER2) (Homo sapiens) (UniProt P04626+P00533); test: Inhibition of HER1/HER2-mediated MAPK phosphorylation in human GEO cells by Western blot; assay type: cell-based
[17] = Oral bioavailability in mouse at 120 mg/kg; assay type: ADME, organism-based; conditions: in vivo
[18] = Oral bioavailability in dog at 25 mg/kg; assay type: ADME, organism-based, Canis lupus familiaris; conditions: in vivo
[19] = AUC (0 to 24 hrs) in mouse at 120 mg/kg, po; assay type: ADME, organism-based; parameters: time < 24 hr, dose 120 mg/kg, route oral; conditions: plasma
Procedure, shortened: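 Mice were dosed orally at 120 mg/kg as a solution in PG/Tween80/water (40:10:50).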

[20] = Antitumor activity against human GEO cells xenografted in athymic mouse at 180 mg/kg, po qd for 14 days; assay type: functional; conditions: 336 h, read-out: TGI; procedure, shortened: as §1
[21] = Protein binding in mouse plasma at 10 uM by equilibrium dialysis; assay type: ADME, cell-free; conditions: read-out: PPB (converted)
[22] = Tmax in rat at 10 mg/kg, po; assay type: ADME, organism-based; parameters: dose 10 mg/kg, route oral; conditions: in vivo
Procedure, shortened: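 Rat PK, average of three animals. Solution formulation in PEG400/Tween80/water (50:0.1:50), given orally at 10 mg/kg or iv at 2.5 mg/kg. Tmax comes from oral dosing; Vss comes from iv dosing.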

[23] = Volume of distribution at steady state in mouse at 25 mg/kg, iv; assay type: ADME, organism-based; parameters: dose 25 mg/kg, route intravenous; conditions: in vivo, read-out: Vdss
Procedure, shortened: (§2)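 Mouse PK, average of three animals. Solution formulation in PG/Tween80/water (40:10:50), given orally at 120 mg/kg or iv at 25 mg/kg. Tmax taken from the oral arm; Vss taken from the iv arm.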

[24] = AUC (0 to 24 hrs) in rat at 10 mg/kg, po; assay type: ADME, organism-based; parameters: time < 24 hr, dose 10 mg/kg, route oral; conditions: plasma
[25] = Clearance in mouse at 25 mg/kg, iv; assay type: ADME, organism-based; parameters: dose 25 mg/kg, route intravenous; conditions: in vivo
[26] = Mean residence time in cynomolgus monkey at 5 mg/kg, iv; assay type: ADME, organism-based, Macaca fascicularis; parameters: dose 5 mg/kg, route intravenous; conditions: in vivo
[27] = Mean residence time in dog at 1.5 mg/kg, iv; assay type: ADME, organism-based, Canis lupus familiaris; parameters: dose 1.5 mg/kg, route intravenous; conditions: in vivo
[28] = organism: Mus musculus; test: Toxicity in athymic mouse bearing human tumor cells assessed as weight loss; assay type: organism-based
Procedure, shortened: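 Mice carried human tumor xenografts (L2987, GEO, KPL4, N87) and were dosed orally once daily in propylene glycol/Tween80/water (40:10:50), with a q.d. × 21 schedule given. The L2987 dose levels included 30, 60 and 180 mg/kg. Toxicity was monitored during treatment as significant weight loss or morbidity.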

[29] = Cmax in mouse at 120 mg/kg, po; assay type: ADME, organism-based; parameters: dose 120 mg/kg, route oral; conditions: in vivo
[30] = Volume of distribution at steady state in dog at 1.5 mg/kg, iv; assay type: ADME, organism-based, Canis lupus familiaris; parameters: dose 1.5 mg/kg, route intravenous; conditions: in vivo, read-out: Vdss
Procedure, shortened: (§3)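 Dog PK, average of two animals. Compound dosed as a PEG400/Tween80/water (50:0.1:50) solution, orally at 25 mg/kg and iv at 1.5 mg/kg. Oral data give Tmax; iv data give Vss.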

[31] = Antitumor activity against human KPL4 cells xenografted in athymic mouse at 180 mg/kg, po qd for 21 days; assay type: functional; conditions: KPL4, 504 h, read-out: TGI; procedure, shortened: as §1
[32] = AUC (0 to 24 hrs) in dog at 25 mg/kg, po; assay type: ADME, organism-based, Canis lupus familiaris; parameters: time < 24 hr, dose 25 mg/kg, route oral; conditions: plasma
[33] = Half life in dog plasma at 25 mg/kg, po; assay type: ADME, organism-based, Canis lupus familiaris; parameters: dose 25 mg/kg, route oral
[34] = Tmax in mouse at 120 mg/kg, po; assay type: ADME, organism-based; parameters: dose 120 mg/kg, route oral; conditions: in vivo; procedure, shortened: as §2
[35] = Cmax in cynomolgus monkey at 5 mg/kg, po; assay type: ADME, organism-based, Macaca fascicularis; parameters: dose 5 mg/kg, route oral; conditions: in vivo
[36] = Cmax in rat at 10 mg/kg, po; assay type: ADME, organism-based; parameters: dose 10 mg/kg, route oral; conditions: in vivo
[37] = system: A2780; test: Antiproliferative activity against human A2780 cells after 72 hrs by MTT assay; assay type: functional, cell-based; conditions: A2780, 72 h
Procedure, shortened: (§4)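 Cell proliferation IC50 reported as the mean of three independent determinations. BT474 is a breast line (HER2+++/HER1+); A2780 serves as a HER-independent control.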

[38] = biological target: Receptor tyrosine-protein kinase erbB-4 (Homo sapiens, UniProt Q15303); test: Inhibition of human recombinant HER4 expressed in Sf9 cells by liquid scintillation counting
Chain of Receptor tyrosine-protein kinase erbB-4 (Q15303 whole entry): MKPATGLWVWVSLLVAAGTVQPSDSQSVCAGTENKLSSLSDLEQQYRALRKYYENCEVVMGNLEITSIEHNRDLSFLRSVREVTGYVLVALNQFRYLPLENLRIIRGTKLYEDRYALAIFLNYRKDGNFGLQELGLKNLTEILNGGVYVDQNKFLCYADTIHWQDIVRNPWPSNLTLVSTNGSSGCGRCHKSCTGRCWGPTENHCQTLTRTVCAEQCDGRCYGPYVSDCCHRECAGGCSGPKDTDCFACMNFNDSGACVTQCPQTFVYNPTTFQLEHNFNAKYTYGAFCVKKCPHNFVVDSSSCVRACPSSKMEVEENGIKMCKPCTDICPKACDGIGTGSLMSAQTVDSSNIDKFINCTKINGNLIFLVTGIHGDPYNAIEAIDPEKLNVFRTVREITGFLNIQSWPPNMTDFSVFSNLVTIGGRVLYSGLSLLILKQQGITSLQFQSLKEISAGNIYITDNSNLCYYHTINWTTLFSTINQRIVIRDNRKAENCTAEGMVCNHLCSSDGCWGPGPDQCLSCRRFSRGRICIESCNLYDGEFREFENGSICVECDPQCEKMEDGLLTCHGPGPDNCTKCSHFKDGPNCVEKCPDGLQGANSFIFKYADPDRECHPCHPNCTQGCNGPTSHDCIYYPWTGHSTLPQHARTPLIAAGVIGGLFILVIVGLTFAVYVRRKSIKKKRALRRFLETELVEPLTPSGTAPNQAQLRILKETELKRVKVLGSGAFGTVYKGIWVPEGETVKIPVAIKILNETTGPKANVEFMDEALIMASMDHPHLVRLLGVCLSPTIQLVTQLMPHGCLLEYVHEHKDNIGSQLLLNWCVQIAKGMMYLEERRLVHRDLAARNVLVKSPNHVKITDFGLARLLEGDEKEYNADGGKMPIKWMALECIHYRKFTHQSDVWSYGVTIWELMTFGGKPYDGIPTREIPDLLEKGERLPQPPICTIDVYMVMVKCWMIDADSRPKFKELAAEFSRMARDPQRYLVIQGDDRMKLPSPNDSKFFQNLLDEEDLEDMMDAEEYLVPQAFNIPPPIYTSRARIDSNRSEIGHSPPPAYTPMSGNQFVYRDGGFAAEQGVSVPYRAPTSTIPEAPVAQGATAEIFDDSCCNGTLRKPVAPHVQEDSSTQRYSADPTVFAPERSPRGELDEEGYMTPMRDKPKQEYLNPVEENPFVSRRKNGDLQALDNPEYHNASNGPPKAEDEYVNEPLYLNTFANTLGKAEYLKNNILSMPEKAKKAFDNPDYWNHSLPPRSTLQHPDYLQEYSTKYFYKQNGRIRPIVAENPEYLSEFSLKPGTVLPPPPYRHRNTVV

[39] = system: BT-474; test: Antiproliferative activity against human BT474 cells after 72 hrs by MTT assay; assay type: functional, cell-based; conditions: BT-474, 72 h; procedure, shortened: as §4
[40] = biological target: T1, Epidermal growth factor receptor and ErbB2 (HER1 and HER2) (Homo sapiens); test: Inhibition of epidermal growth factor-induced HER1/HER2 heterodimer formation in human AU565 cells at 1 uM by immunoprecipitation; assay type: cell-based
[41] = Half life in rat plasma at 10 mg/kg, po; assay type: ADME, organism-based; parameters: dose 10 mg/kg, route oral
[42] = Tmax in dog at 25 mg/kg, po; assay type: ADME, organism-based, Canis lupus familiaris; parameters: dose 25 mg/kg, route oral; conditions: in vivo; procedure, shortened: as §3
[43] = Half life in cynomolgus monkey plasma at 5 mg/kg, po; assay type: ADME, organism-based, Macaca fascicularis; parameters: dose 5 mg/kg, route oral
[44] = Tmax in cynomolgus monkey at 5 mg/kg, po; assay type: ADME, organism-based, Macaca fascicularis; parameters: dose 5 mg/kg, route oral; conditions: in vivo
Procedure, shortened: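 Monkey PK, mean of two animals. Compound given as a solution in PEG400/Tween80/water (50:0.1:50), 5 mg/kg both orally and iv. Tmax from the oral route; steady-state volume of distribution from the iv route.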

[45] = Cmax in BALB/c mouse at 50 mg/kg, po; assay type: ADME, organism-based; parameters: dose 50 mg/kg, route oral; conditions: in vivo
[46] = system: L2987; test: Antitumor activity against human L2987 cells xenografted in athymic mouse at 30 mg/kg, po qd for 14 days; assay type: functional; conditions: L2987, 336 h, read-out: TGI; procedure, shortened: as §1

## Cc1c(NC(=O)OC[C@@H]2COCCN2)cn2ncnc(Nc3ccc4c(cnn4Cc4cccc(F)c4)c3)c12 [AC-480]
[1]
  bioavailability: 31%
[2]
  pIC50: 4.92
[3]
  Stability: 0.02 nmol/min
[4]
  AUC(0-t) at 4 h: 13.3 µM·h
[5]
  Activity: Non-toxic
[6]
  fraction unbound at 10 µM: 0.029
[7]
  Papp: 21.4 ×10⁻⁶ cm/s
[8]
  inhibition in vivo at 120 mg/kg: 95%
[9]
  inhibition in vivo at 180 mg/kg: 71%
[10]
  clearance: 24.8 mL/min/kg
[11]
  inhibition in vivo at 60 mg/kg: 39%
[12]
  clearance: 41.6 mL/min/kg
[13]
  clearance: 10.5 mL/min/kg
[14]
  Cmax: 1200 nM
[15]
  MRT: 2.8 h
[16]
  inhibition: Dose-dependent effect
[17]
  bioavailability: 83%
[18]
  bioavailability: 49%
[19]
  AUC(0-t) at 24 h: 147 µM·h
[20]
  inhibition in vivo at 180 mg/kg: 88%
[21]
  fraction unbound at 10 µM: 0.017
[22]
  Tmax: 0.7 h
[23]
  Vd: 4.7 L/kg
[24]
  AUC(0-t) at 24 h: 2.9 µM·h
[25]
  clearance: 21.3 mL/min/kg
[26]
  MRT: 6.4 h
[27]
  MRT: 6.9 h
[28]
  Activity: Non-toxic
[29]
  Cmax: 18000 nM
[30]
  Vd: 10.1 L/kg
[31]
  inhibition in vivo at 180 mg/kg: 129%
[32]
  AUC(0-t) at 24 h: 14 µM·h
[33]
  half-life: 7.2 h
[34]
  Tmax: 1 h
[35]
  Cmax: 500 nM
[36]
  Cmax: 600 nM
[37]
  pIC50: < 5.00
[38]
  pIC50: 6.72
[39]
  pIC50: 6.51
[40]
  inhibition: Active
[41]
  half-life: 2.8 h
[42]
  Tmax: 2.3 h
[43]
  half-life: 5.7 h
[44]
  Tmax: 1.5 h
[45]
  Cmax: 4100 nM
[46]
  inhibition in vivo at 30 mg/kg: < 50%
